Bioassay records: PubChem, The Scripps Research Institute Molecular Screening Center
M1 ag: human M1 muscarinic receptor agonists, primary screen, Fluo-8 calcium fluorescence, CHO-K1 cells, HTS | AID 588814, 2011 | CHO-K1 hM1, agonist mode; 0% DMSO, 100% acetylcholine EC100 | 360,000 compounds, 0.33% hits | activation, % at 3 µM;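 active = activation above the run's mean compound activation plus 3 SD, cut at about 16% in these data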;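 also: peak over basal fluorescence ratio within a 140 s kinetic read after compound addition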
Target sequence (P11229 whole entry, looked up): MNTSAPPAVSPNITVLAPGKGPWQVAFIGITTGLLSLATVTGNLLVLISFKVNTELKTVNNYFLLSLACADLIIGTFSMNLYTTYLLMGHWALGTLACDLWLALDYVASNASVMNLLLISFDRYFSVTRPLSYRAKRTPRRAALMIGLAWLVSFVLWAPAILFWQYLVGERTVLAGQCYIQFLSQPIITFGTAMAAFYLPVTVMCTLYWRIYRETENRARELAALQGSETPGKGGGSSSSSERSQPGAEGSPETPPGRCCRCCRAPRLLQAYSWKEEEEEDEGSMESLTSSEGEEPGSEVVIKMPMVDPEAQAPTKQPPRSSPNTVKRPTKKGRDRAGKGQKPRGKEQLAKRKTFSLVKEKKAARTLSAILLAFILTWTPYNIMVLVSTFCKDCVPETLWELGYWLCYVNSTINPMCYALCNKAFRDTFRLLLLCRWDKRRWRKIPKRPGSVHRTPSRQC
CHRM1 PAM: human M1 muscarinic receptor positive allosteric modulators, primary screen, CHO-K1 cells, Fluo-8 calcium fluorescence, 1536-well; Muscarinic acetylcholine receptor M1 (Homo sapiens), P11229; CHO-K1 hM1, ACh EC20; 0% = ACh EC20, 100% = maximal ACh; activation, % at 3 µM; 360,000 compounds, 0.088% hits; AID 588819, 2011; in the data active = activation above about 19%, passing the limit was not always enough
M1 antag: human M1 muscarinic receptor antagonists, primary screen, CHO-K1 cells, Fluo-8 calcium fluorescence, 1536-well | inhibition, % at 3 µM | CHO-K1 hM1, ACh EC80 antagonist | AID 588852, 2011 | 360,000 compounds, 1.3% hits;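 active = percent inhibition above its own plate's cutoff, namely the mean of that plate's compound wells plus 3 SD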;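 also: peak over basal fluorescence ratio during 140 s after agonist addition; 0% = ACh EC80 plus DMSO and 100% = DMSO alone without agonist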
CHRM5 PAM: human M5 muscarinic receptor positive allosteric modulators, primary screen, CHO-K1 cells, Fluo-8 calcium fluorescence | 360,000 compounds, 0.3% hits | CHO-K1 hM5, ACh EC20 PAM; 0% = ACh EC20, 100% = ACh EC100 | Muscarinic acetylcholine receptor M5 (Homo sapiens), P08912 | activation, % at 3 µM;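 active = activation above the run cutoff, the mean activation of all test compounds plus 3 SD, cut at about 18% in these data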
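System: CHO-K1 hM5 cells. Reagent: acetylcholine, EC20 level. Compound dosing: single dose, 3 µM nominal final test concentration. Timing: Post-acetylcholine fluorescence recording 140 s. Detection: Fluo-8 calcium fluorescence. Read-out: % activation, ACh-normalized. Benchmarks: ACh EC20 and EC100 wells. Repeats: singlicate, one well per test compound.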
M5 ag: human M5 muscarinic receptor agonists, primary screen, CHO-K1 cells, Fluo-8 calcium fluorescence | Muscarinic acetylcholine receptor M5 (Homo sapiens), P08912 | CHO-K1 hM5 cells; 0% DMSO wells, 100% maximal acetylcholine response | activation, % at 3 µM | 360,000 compounds, 0.19% hits;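 active = activation above the run's mean over test compounds plus 3 SD, cut at about 23% in these data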;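 also: signal is peak over basal fluorescence ratio across the kinetic read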
M5 antag: human M5 muscarinic receptor antagonists, primary screen, CHO cells, Fluo-8 calcium fluorescence. inhibition, % at 3 µM. Muscarinic acetylcholine receptor M5 (Homo sapiens), P08912. 360,000 compounds, 0.59% hits. AID 624040, 2012. CHO-hM5 cells, ACh EC80;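 active = inhibition above a per-plate cutoff, the mean of that plate's test compounds plus 3 SD, cut at about 27% in these data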;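 also: 0% = acetylcholine EC80 with DMSO and 100% = DMSO without agonist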
* marks the source's active call; other numbers are inactive results. This is a sample that favours compounds with a hit; in the whole collection about 2.1% have one here.

SMILES | M1 ag | CHRM1 PAM | M1 antag | CHRM5 PAM | M5 ag | M5 antag
CC(CCc1ccccc1)NC(=O)CSc1nnnn1C (configuration not stated) | -5.8 | -5.9 | 2.2 | 4.8 | 1.1 | 5.3
CC[C@@H](C(=O)[C@@H](C)[C@@H](O)[C@H](C)CCc1ccc(C)c(O)c1C(=O)O)[C@H]1O[C@](CC)([C@H]2CC[C@](O)(CC)[C@H](C)O2)C[C@@H]1C | 60.5* | -19.0 | -5.6 | -14.2 | 26.9* | 0.2
Cc1nnc(SC(C)C(=O)NCC2CCCO2)n1-c1ccccc1 (configuration not stated) | -4.4 | -1.0 | 6.4 | 1.1 | 1.2 | -1.2
CC(=O)OC1[C@H](Oc2c(O)c(C)c3c4c2[C@@H](C)CC[C@@H]4[C@@H](C)C[C@@H]3C=C(C)C)OC[C@@H](O)[C@@H]1O (some centres not stated) | -2.2 | 7.6 | -8.3 | -6.0 | 3.6 | 13.7
CCOC(=O)CS(=O)(=O)CC(=O)Nc1ccc([N+](=O)[O-])cc1OC | -4.0 | 5.2 | -5.4 | 19.7* | 2.7 | -4.8
CCOC(=O)c1c(NC(=O)CSc2nnc(-c3cccnc3)o2)sc2c1CCC2 | -2.9 | 5.9 | -8.4 | 1.2 | 2.1 | 0.5
C#CCN(C[C@H]1[C@H](OC(=O)NCCCCCC)[C@H](OC(=O)NCCCCCC)C[C@@H](C(=O)OC)[C@H]1C(=O)OC)S(=O)(=O)c1ccc(C)cc1 | -0.9 | 9.3 | -12.8 | 3.4 | 0.8 | -5.8
CCOC(=O)C1=C(C)NC(=O)NC1c1c(O)ccc2ccccc12 (configuration not stated) | 1.1 | 15.5 | -16.9 | -3.0 | 4.3 | 1.0
CCOC(=O)/C(=C/C=C1\Sc2cc(C)c(C)cc2N1CC)C(C)=O | 51.4* | -16.0 | 32.6* | -0.4 | 12.0 | 10.5
COc1cccc(/C=C/C(=O)OCC(=O)c2c[nH]c3ccccc23)c1OC | -4.5 | -11.3 | 8.7 | -18.3 | -0.8 | 27.2*
Cc1cccc(NC(=O)CCCN2C(=O)C3CC=CCC3C2=O)c1 (configuration not stated) | -0.7 | 9.1 | -2.8 | -2.2 | -3.9 | 7.5
Cc1cccc(Cn2c(N3CCN(C)CC3)nc3c2c(=O)[nH]c(=O)n3C)c1 | -2.5 | 7.3 | -3.8 | 0.5 | -3.1 | 1.8
CCOC(=O)CCCCCCCCC(=O)Nc1ccc(-n2[nH]c(=O)cc2C)cc1 | 20.5* | -2.2 | -9.1 | -11.3 | 23.6* | -1.3
Cc1ccc(NS(=O)(=O)c2cccc(C(=O)NCC(c3ccco3)N3CCCC3)c2)cc1 (configuration not stated) | -3.4 | 10.0 | -8.9 | -9.6 | -3.8 | 12.7
O=C(c1ccc(S(=O)(=O)N2CCCCCC2)cc1)N1CCN(c2ccccc2)CC1 | -11.9 | -1.0 | -5.0 | -3.6 | -3.0 | 28.4*
CCn1c2ccc(C)cc2c2nnc(SCCN3CCCCC3)nc21 | -11.3 | -20.3 | 36.7* | -4.8 | -7.7 | 21.3
Cc1c(CCOC(=O)C23CC4(C)CC(C)(CC(C)(C4)C2)C3)sc[n+]1CC(=O)c1ccccc1 | -8.9 | -24.3 | 32.1* | -16.8 | -10.2 | 15.8
COc1nccc(NCc2ccccc2)c1C#N | -0.9 | 16.1 | -15.1 | 6.7 | 2.1 | -1.7
O=C(C[n+]1cccc(Br)c1)c1ccc(-c2ccccc2)cc1 | -11.1 | -27.4 | 38.4* | 1.6 | -5.1 | 2.7
Cc1cccc(C)c1OCc1cc(C(=O)N2CCC(c3ccncc3)CC2)no1 | -0.8 | -13.7 | 29.2* | -15.7 | -2.9 | 24.6
Cc1ccc(NC(=O)CSc2nnc(-c3cccnc3)s2)cc1 | -6.5 | 5.8 | -5.4 | -1.6 | -2.0 | 1.9
CC(=O)N1CCN(C(=O)c2ccc(Cl)c(S(=O)(=O)N3CCCCCC3)c2)CC1 | -3.5 | 1.9 | -4.9 | 0.3 | 3.9 | 7.5
